Assay outcomes (PubChem)
HNF4A DNA FP: change in binding of human HNF4 alpha to DNA; P41235; HNF4a-FITC DNA binding, fluorescence polarization, 1 h; activity change, % at 10 µM; actives 0.3% (n = 360,000); in the data active = activity change above about 30%, passing the limit was not always enough
Target sequence (P41235 whole entry, looked up): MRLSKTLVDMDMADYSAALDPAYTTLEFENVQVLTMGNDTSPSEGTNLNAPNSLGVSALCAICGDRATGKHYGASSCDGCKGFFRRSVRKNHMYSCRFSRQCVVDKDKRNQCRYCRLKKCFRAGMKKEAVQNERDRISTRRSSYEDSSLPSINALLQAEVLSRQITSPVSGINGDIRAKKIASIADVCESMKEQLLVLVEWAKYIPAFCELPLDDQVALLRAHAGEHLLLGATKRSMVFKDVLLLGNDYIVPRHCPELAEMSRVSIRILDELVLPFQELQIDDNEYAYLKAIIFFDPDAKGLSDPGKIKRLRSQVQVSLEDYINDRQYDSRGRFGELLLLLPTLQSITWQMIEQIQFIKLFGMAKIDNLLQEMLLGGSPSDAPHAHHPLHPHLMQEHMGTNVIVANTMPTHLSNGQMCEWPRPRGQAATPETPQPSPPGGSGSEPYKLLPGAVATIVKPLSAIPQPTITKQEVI
TPT1 inh: inhibitors of Candida albicans tRNA 2'-phosphotransferase TPT1 | recombinant caTPT1, FP RNA substrate dephosphorylation | actives 0.81% (n = 300,000) | inhibition, % at 5 µM;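 active = inhibition above the mean of all tested compounds plus 3 SD, set per screening campaign, cut at about 24% in these data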
Rpn11 block: Rpn11 (human) deubiquitinase inhibition; O00487; human 26S proteasome, Ub4-pepOG fluorescence polarization; 20S core pre-blocked with epoxomicin; inhibition, % at 20 µM; actives 0.59% (n = 360,000); AID 588493;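 active = inhibition at 20 µM, scaled to each plate's controls, above about 33%, limit read from the data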
Target sequence (O00487 whole entry, looked up): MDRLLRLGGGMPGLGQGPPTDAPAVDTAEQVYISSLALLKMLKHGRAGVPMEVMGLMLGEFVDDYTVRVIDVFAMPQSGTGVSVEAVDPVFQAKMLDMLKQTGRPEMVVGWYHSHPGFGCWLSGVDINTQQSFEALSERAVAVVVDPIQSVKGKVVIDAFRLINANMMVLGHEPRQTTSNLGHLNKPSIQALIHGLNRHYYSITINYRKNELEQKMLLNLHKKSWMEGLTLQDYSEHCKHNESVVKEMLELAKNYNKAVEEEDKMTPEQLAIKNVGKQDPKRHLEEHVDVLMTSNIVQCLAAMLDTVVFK
IDE cell activ: boosts human insulin-degrading enzyme activity in HEK cells; actives 0.073% (n = 340,000); FAbeta-B cleavage, fluorescence polarization; 0% vehicle, 100% cell-free pure enzyme wells; activation, % at 5.96 µM;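 active = activation above the mean of all tested compounds plus 3 SD, set per screening campaign, cut at about 17% in these data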
IDE cell inh: inhibitors of human insulin-degrading enzyme in cells | P14735 | inhibition, % at 5.59 µM | actives 0.41% (n = 320,000) | HEK cells, FAbetaB cleavage, fluorescence polarization;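 active = percent inhibition above the average of all tested compounds plus 3 SD, set per screening campaign, cut at about 16% in these data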;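 also: IDE supplied by intact live HEK cells; FP after avidin binding of uncleaved biotin substrate so inhibition keeps polarization high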
CSN inh: inhibitors of human CSN-mediated cullin deneddylation; actives 0.38% (n = 360,000); Purified CSN, SCF-Nedd8-OG deneddylation, fluorescence polarization; inhibition, % at 12.5 µM; Q92905;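 active = pattern-corrected inhibition above about 35%, with an unprinted fluorescence ratio check between 0.5 and 1.5, limit read from the data, passing the limit was not always enough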
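Test system: purified human Csn5 enzyme expressed in HEK293T cells. Amount: 0.24 nM enzyme. Reagent: SCFSkp2-Nedd8OG substrate at 10 nM final. Schedule: 90 min incubation of compound, enzyme and substrate at room temperature. Detection: fluorescence polarization. Read-out: % inhibition of substrate cleavage by Csn5.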
TPT1 inh confirm: TPT1 (C. albicans) inhibition, confirmation | shares compounds with TPT1 inh | recombinant caTPT1, fluorescence polarization, RNase T1 coupled | inhibition, % at 5 µM | actives 74% (n = 2,400) | AID 2149;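 active = inhibition above the primary screen limit, the mean inhibition of all tested compounds plus 3 SD, cut at about 25% in these data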
RNase T1 counter: RNase T1 inhibition in TPT1 counter-screen. shares compounds with TPT1 inh. RNase T1 cleavage, fluorescence polarization, 1536-well. inhibition, % at 5 µM. actives 83% (n = 2,400);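 active = inhibition above the solvent-only control well mean plus 3 SD, limit set per screening run, cut at about 23% in these data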;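 also: inhibitors block cleavage so intact labeled substrate keeps polarization high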
Each line names hits and unclear results; the compound was inactive in the other large screens (follow-up assays come after a bar, where shown). Compounds with a hit are over-represented: about 1.7% of the library has one in this group of screens.

CC(C)c1ccc(NC(=O)CN(C)C2=NS(=O)(=O)c3ccccc32)cc1	none (no result: TPT1 inh, IDE cell activ, IDE cell inh)
CCc1ccccc1Nc1nn2c(=O)c3ccc(C(=O)NCc4ccccn4)cc3nc2s1	none
C(#Cc1ccccc1)C[N+]1(CC#Cc2ccccc2)CCCC1	none
CCn1c2ccccc2c2cc(NC(=O)c3ccc(=O)oc3)ccc21	TPT1 inh 63 (no result: IDE cell activ) | TPT1 inh confirm 34 | RNase T1 counter 37
CCOc1cc2c(C#N)c(N3CCCCC3)nc(N)c2c(N)n1	TPT1 inh 50.5 (not shown: Rpn11 block) | TPT1 inh confirm 49.3 | RNase T1 counter 58.0
CCC(C)[C@H](NC(=O)N1CCn2c1nc1ccccc12)C(=O)NCc1ccccc1 (stereo not given in full)	none
CCCCCCc1cc2cc(-c3nnc(-c4cc(OC)c(OC)c(OC)c4)o3)c(=O)oc2cc1O	TPT1 inh 118.5 (no result: HNF4A DNA FP, Rpn11 block, IDE cell activ, CSN inh) | TPT1 inh confirm 130.3 | RNase T1 counter 120.8
CC(=O)Nc1sc(NC(=O)c2ccccc2)nc1-c1cccs1	none
COc1cc(/C=C2/C(=O)NN(c3ccc(Cl)c(Cl)c3)C2=O)cc([N+](=O)[O-])c1O	none
COc1cc(/C=C2\SC(c3ccc(C)cc3)=NC2=O)cc(OC)c1OC	HNF4A DNA FP 50.6, TPT1 inh 30.3, CSN inh 49.2 (not shown: Rpn11 block) | TPT1 inh confirm 40.1 | RNase T1 counter 50.1
COc1ccc(CN2C(=O)Cc3c2nc(N)c2c(N)nc(N4CCCCC4)c(C#N)c32)cc1	TPT1 inh 30.6 (no result: HNF4A DNA FP, Rpn11 block, IDE cell activ, CSN inh) | TPT1 inh confirm 58.3 | RNase T1 counter 68.1
COc1ccc(NC(=O)C2CCN(S(=O)(=O)c3ccc4c(c3)NC(=O)C(C)S4)CC2)cc1 (stereo not given)	none
COc1ccc(NC(=O)[C@@H]2[C@@H]3C(=O)N(C4CCCCC4)C(=O)[C@@H]3C3c4ccccc4C=CN32)cc1 (stereo not given in full)	TPT1 inh 43 | TPT1 inh confirm 50 | RNase T1 counter 54
N#CC1(C#N)CC(C=O)=C(N)C1(C#N)CC(=O)c1ccc(F)cc1 (stereo not given)	TPT1 inh 57 | TPT1 inh confirm 32 | RNase T1 counter 42
CC(=O)N1c2ccc3ccccc3c2C2C=CCC2C1c1ccc(Br)cc1 (stereo not given)	TPT1 inh 36 (no result: HNF4A DNA FP, Rpn11 block, IDE cell activ, CSN inh) | TPT1 inh confirm inactive | RNase T1 counter inactive
COc1ccc(/C=N/Nc2ccc([N+](=O)[O-])cc2S(=O)(=O)N2CCN(C)CC2)cc1	TPT1 inh 71 (not shown: Rpn11 block) | TPT1 inh confirm 105 | RNase T1 counter 118
O=C(Nc1ccccc1)Nc1sccc1-c1nc2ccccc2s1	none (no result: IDE cell activ)
CC(=O)Nc1cccc2c1C(=O)N(c1ccccc1C)C2=O	none
CC1=NN2C(=N)/C(=C\c3cc(C)n(-c4cccc(C)c4)c3C)C(=O)N=C2S1	none
COc1ccc(/C=N/Nc2cc(C)nc3ccccc23)cc1	none
C=CCNC(=O)/C(C#N)=C\c1cc(Cl)c(O)c(OCC)c1	TPT1 inh 24.8 | TPT1 inh confirm 34.1 | RNase T1 counter 41.5
COc1ccc(NS(=O)(=O)c2cc([N+](=O)[O-])ccc2N/N=C\c2c(C)[nH]c3ccccc23)cc1	HNF4A DNA FP 65, TPT1 inh 72 (not shown: Rpn11 block) | TPT1 inh confirm 75 | RNase T1 counter 86
O=C(c1ccc(N2CCCC2=O)cc1)N1CCOCC1	TPT1 inh 65 | TPT1 inh confirm inactive | RNase T1 counter inactive
Cc1ccc(SC/C(O)=C(\C#N)c2nc3ccccc3s2)cc1	none
Cc1cccc(C)c1NC(=O)C(c1ccncc1)n1c(=O)c(-c2cc3ccccc3[nH]2)nc2ccccc21 (stereo not given)	none (no result: TPT1 inh, Rpn11 block, IDE cell activ, IDE cell inh)
CC1(C)CCN2CCC(C)(C)c3c(O)ccc1c32	TPT1 inh 48 | TPT1 inh confirm 36 | RNase T1 counter 50
O=C(O)CN1C(=O)/C(=C/C=C/c2ccccc2)SC1=S	none
CN1C(=O)/C(=C/c2ccc(OCc3cccc(F)c3)cc2)NC1=S	none
CCOC(=O)C1=C(C)N=c2s/c(=C/c3ccco3)c(=O)n2C1c1cccc(OC)c1 (stereo not given)	TPT1 inh 31.2 (no result: HNF4A DNA FP, Rpn11 block, IDE cell activ, CSN inh) | TPT1 inh confirm 25.3 | RNase T1 counter 34.9
CN(C)c1ccc(/C=C2/NC(=O)NC2=O)cc1	none
CC(=O)c1c(C)[nH]c(C(=O)OCC(=O)Nc2sc3c(c2C#N)CCC(C)C3)c1C (stereo not given)	none
CCN(C(C)=O)c1ccc(Oc2nc(OC)cc(OC)n2)cc1	none
Cn1nnnc1SCc1ccc(CSc2nnnn2C)cc1	TPT1 inh 54.8 | TPT1 inh confirm inactive | RNase T1 counter inactive
O=C1CCCCC1C(O)c1ccc(Cl)cc1 (stereo not given)	TPT1 inh 82 (no result: HNF4A DNA FP, Rpn11 block, IDE cell activ, CSN inh) | TPT1 inh confirm inactive | RNase T1 counter inactive
CCOC(=O)Oc1c(OC)cc(C(=O)O[C@@H]2C[C@@H]3CN4CCc5c([nH]c6cc(OC)ccc56)[C@H]4C[C@@H]3[C@H](C(=O)OC)[C@H]2OC)cc1OC	TPT1 inh 45 | TPT1 inh confirm 42 | RNase T1 counter 53
Cc1ccc(/C=C2/Sc3ccc(C(=O)N4CCN(c5ccccn5)CC4)cc3NC2=O)cc1	TPT1 inh 28.2 | TPT1 inh confirm 49.3 | RNase T1 counter 61.1
O/C(=C\c1ccc2ccccc2n1)c1ccncc1	TPT1 inh 53.4 | TPT1 inh confirm 80.9 | RNase T1 counter 90.4
CCN(CC)c1ccc2c(c1)oc(=O)c1c(Cl)cc(=O)oc12	TPT1 inh 25 | TPT1 inh confirm 37 | RNase T1 counter 50
O=C(NCc1n[nH]c(=S)n1-c1cccc(Cl)c1)c1ccc(S(=O)(=O)N2CCCCC2)cc1	none
CC(=O)NC1=NC(=O)/C(=C/c2cn(C(C)=O)nc2-c2ccccc2)S1	TPT1 inh 31, IDE cell inh 20 | TPT1 inh confirm 35 | RNase T1 counter 47
COc1ccccc1N1C(=O)c2cccc3c(C(=O)O)ccc(c23)C1=O	none
Cc1cc(=O)[nH]c(N/N=C/c2c(C)nn(-c3ccccc3)c2Cl)n1	none
Cc1cc(SCC(=O)c2cc3ccccc3o2)nc2ccccc12	TPT1 inh 66 (not shown: Rpn11 block) | TPT1 inh confirm inactive | RNase T1 counter inactive
CCCCN1C(=O)N(C)C2NC(=S)NC21 (stereo not given)	none (no result: IDE cell activ)
COc1c(-c2ccccc2)oc2c(ccc3occc32)c1=O	none (no result: TPT1 inh)
CCOC(=O)c1sc(-c2ccccc2)cc1NC(=O)Nc1ccc([N+](=O)[O-])cc1	none
COc1ccc(/C=C2\Oc3ccccc3C2=O)cc1	none (no result: TPT1 inh)
CCOC(=O)N1CCC(=NNC(=O)c2ccc(O)cc2)CC1	none
